# ChEMBL document CHEMBL4689842, “EUbOPEN Chemogenomics Library wave 1” (2021)
# “And” between values parts separate entries of the source, which are not always exact repeats. Equal entries are not always repeated.
# Key:
# Format in all cases: toxicity, cell-based
# [1] = system: U2OS; assay: Multiplex assay against U2OS; conditions: human
# In short: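 Values for tubulin, mitochondrial-mass and membrane-permeability phenotypes are per cents of cells with healthy nuclei. These cells were identified by CellPathfinder machine-learning gating of live cells that had been stained at seeding with Hoechst33342, BioTracker Green Microtubule Cytoskeleton Dye, MitoTracker Red and Annexin V Alexa Fluor 680 and imaged on a CQ1 microscope at 37°C and 5% CO2 after compound addition. The gating first set Hoechst high-intensity objects apart from normal cells, then split normal cells into healthy, pyknosed or fragmented nuclei, and pyknosed cells into mitotic or apoptotic.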
# [2] = system: HEK-293T; assay: Incucyte cell viability with HEK293T; conditions: human, 10 µM, compound concentration 10 uM; note: filed as whole numbers so only -1 and 0 and 1 occur
# [3] = system: Fibroblast; assay: Incucyte cell viability with human fibroblast; conditions: 10 µM, compound concentration 10 uM; note: filed as whole numbers so only -1 and 0 and 1 occur
# [4] = system: U2OS; assay: Incucyte cell viability with U2OS; conditions: human, 10 µM, compound concentration 10 uM; note: filed as whole numbers so only -1 and 0 and 1 occur
# [5] = 12 h, 1 µM, compound concentration 1 uM, replicate 1
# [6] = 12 h, 1 µM, compound concentration 1 uM, replicate 2
# [7] = 12 h, 10 µM, compound concentration 10 uM, replicate 1
# [8] = 12 h, 10 µM, compound concentration 10 uM, replicate 2
# [9] = 24 h, 1 µM, compound concentration 1 uM, replicate 1
# [10] = 24 h, 1 µM, compound concentration 1 uM, replicate 2
# [11] = 24 h, 10 µM, compound concentration 10 uM, replicate 1
# [12] = 24 h, 10 µM, compound concentration 10 uM, replicate 2
# [13] = 48 h, 10 µM, compound concentration 10 uM, replicate 1
# [14] = 48 h, 10 µM, compound concentration 10 uM, replicate 2
# [15] = 0 h, replicate number 1, timepoint 0 hours
# [16] = 12 h, replicate number 1, timepoint 12 hours
# [17] = 18 h, replicate number 1, timepoint 18 hours
# [18] = 24 h, replicate number 1, timepoint 24 hours
# [19] = 6 h, replicate number 1, timepoint 6 hours
smiles,measurement,setting,value
CC(C)Oc1ccc(C(=O)N[C@H](CNC(=O)CN(C)C)Cc2ccc(-c3cn4cccc([C@H](C)O)c4n3)cc2)cc1Cl [GSK-923295A],Population Apoptotic (%),[1]; [5],27%
same,Population Fragmented Nuclei (%),[1]; [5],9%
same,Population Healthy Nuclei (%),[1]; [5],75%
same,Population Hoechst High Intensity Objects (%),[1]; [5],1%
same,Population Membrane Permeable-Phenotype (%),[1]; [5],33%
same,Population Mitochondria Different-Phenotype (%),[1]; [5],23%
same,Population Mitotic Cells (%),[1]; [5],72%
same,Population Normal (%),[1]; [5],98%
same,Population Pyknosed Nuclei (%),[1]; [5],15%
same,Population Tubulin-Different-Phenotype (%),[1]; [5],14%
same,Total Cell Count,[1]; [5],253
same,Population Apoptotic (%),[1]; [6],21%
same,Population Fragmented Nuclei (%),[1]; [6],11%
same,Population Healthy Nuclei (%),[1]; [6],66%
same,Population Hoechst High Intensity Objects (%),[1]; [6],11%
same,Population Membrane Permeable-Phenotype (%),[1]; [6],29%
same,Population Mitotic Cells (%),[1]; [6],78%
same,Population Normal (%),[1]; [6],88%
same,Population Pyknosed Nuclei (%),[1]; [6],22%
same,Population Tubulin-Different-Phenotype (%),[1]; [6],19%
same,Total Cell Count,[1]; [6],153
same,Population Apoptotic (%),[1]; [7],48% and 53%
same,Population Fragmented Nuclei (%),[1]; [7],9% and 14%
same,Population Healthy Nuclei (%),[1]; [7],75% and 62%
same,Population Hoechst High Intensity Objects (%),[1]; [7],3% and 11%
same,Population Membrane Permeable-Phenotype (%),[1]; [7],31% and 19%
same,Population Mitochondria Different-Phenotype (%),[1]; [7],37% and 93%
same,Population Mitotic Cells (%),[1]; [7],51% and 46%
same,Population Normal (%),[1]; [7],96% and 88%
same,Population Pyknosed Nuclei (%),[1]; [7],15% and 23%
same,Population Tubulin-Different-Phenotype (%),[1]; [7],98% and 97%
same,Total Cell Count,[1]; [7],146 and 119
same,Population Apoptotic (%),[1]; [8],30% and 33%
same,Population Fragmented Nuclei (%),[1]; [8],32%
same,Population Healthy Nuclei (%),[1]; [8],73% and 51%
same,Population Hoechst High Intensity Objects (%),[1]; [8],2%
same,Population Membrane Permeable-Phenotype (%),[1]; [8],30% and 56%
same,Population Mitochondria Different-Phenotype (%),[1]; [8],89% and 67%
same,Population Mitotic Cells (%),[1]; [8],69% and 66%
same,Population Normal (%),[1]; [8],97%
same,Population Pyknosed Nuclei (%),[1]; [8],17% and 16%
same,Population Tubulin-Different-Phenotype (%),[1]; [8],100%
same,Total Cell Count,[1]; [8],76 and 116
same,Population Apoptotic (%),[1]; [9],24%
same,Population Fragmented Nuclei (%),[1]; [9],18%
same,Population Healthy Nuclei (%),[1]; [9],61%
same,Population Hoechst High Intensity Objects (%),[1]; [9],2%
same,Population Membrane Permeable-Phenotype (%),[1]; [9],28%
same,Population Mitochondria Different-Phenotype (%),[1]; [9],19%
same,Population Mitotic Cells (%),[1]; [9],75%
same,Population Normal (%),[1]; [9],97%
same,Population Pyknosed Nuclei (%),[1]; [9],19%
same,Population Tubulin-Different-Phenotype (%),[1]; [9],13%
same,Total Cell Count,[1]; [9],249
same,Population Apoptotic (%),[1]; [10],29%
same,Population Fragmented Nuclei (%),[1]; [10],13%
same,Population Healthy Nuclei (%),[1]; [10],72%
same,Population Hoechst High Intensity Objects (%),[1]; [10],10%
same,Population Membrane Permeable-Phenotype (%),[1]; [10],19%
same,Population Mitochondria Different-Phenotype (%),[1]; [10],22%
same,Population Mitotic Cells (%),[1]; [10],70%
same,Population Normal (%),[1]; [10],89%
same,Population Pyknosed Nuclei (%),[1]; [10],14%
same,Population Tubulin-Different-Phenotype (%),[1]; [10],15%
same,Total Cell Count,[1]; [10],136
same,Population Apoptotic (%),[1]; [11],78% and 72%
same,Population Fragmented Nuclei (%),[1]; [11],12% and 17%
same,Population Healthy Nuclei (%),[1]; [11],56% and 61%
same,Population Hoechst High Intensity Objects (%),[1]; [11],4% and 9%
same,Population Membrane Permeable-Phenotype (%),[1]; [11],45% and 40%
same,Population Mitochondria Different-Phenotype (%),[1]; [11],66% and 88%
same,Population Mitotic Cells (%),[1]; [11],21% and 27%
same,Population Normal (%),[1]; [11],95% and 90%
same,Population Pyknosed Nuclei (%),[1]; [11],31% and 20%
same,Population Tubulin-Different-Phenotype (%),[1]; [11],97%
same,Total Cell Count,[1]; [11],171 and 128
same,Population Apoptotic (%),[1]; [12],60% and 35%
same,Population Fragmented Nuclei (%),[1]; [12],33% and 11%
same,Population Healthy Nuclei (%),[1]; [12],33% and 64%
same,Population Hoechst High Intensity Objects (%),[1]; [12],6% and 2%
same,Population Membrane Permeable-Phenotype (%),[1]; [12],64% and 53%
same,Population Mitochondria Different-Phenotype (%),[1]; [12],75% and 96%
same,Population Mitotic Cells (%),[1]; [12],39% and 65%
same,Population Normal (%),[1]; [12],93% and 97%
same,Population Pyknosed Nuclei (%),[1]; [12],33% and 24%
same,Population Tubulin-Different-Phenotype (%),[1]; [12],100%
same,Total Cell Count,[1]; [12],133 and 72
same,Population Apoptotic (%),[1]; [13],66%
same,Population Fragmented Nuclei (%),[1]; [13],18%
same,Population Healthy Nuclei (%),[1]; [13],41%
same,Population Hoechst High Intensity Objects (%),[1]; [13],10%
same,Population Membrane Permeable-Phenotype (%),[1]; [13],49%
same,Population Mitochondria Different-Phenotype (%),[1]; [13],85%
same,Population Mitotic Cells (%),[1]; [13],33%
same,Population Normal (%),[1]; [13],89%
same,Population Pyknosed Nuclei (%),[1]; [13],40%
same,Population Tubulin-Different-Phenotype (%),[1]; [13],97%
same,Total Cell Count,[1]; [13],133
same,Population Apoptotic (%),[1]; [14],73%
same,Population Fragmented Nuclei (%),[1]; [14],9%
same,Population Healthy Nuclei (%),[1]; [14],43%
same,Population Hoechst High Intensity Objects (%),[1]; [14],7%
same,Population Membrane Permeable-Phenotype (%),[1]; [14],81%
same,Population Mitochondria Different-Phenotype (%),[1]; [14],96%
same,Population Mitotic Cells (%),[1]; [14],26%
same,Population Normal (%),[1]; [14],92%
same,Population Pyknosed Nuclei (%),[1]; [14],46%
same,Population Tubulin-Different-Phenotype (%),[1]; [14],100%
same,Total Cell Count,[1]; [14],86
same,Growth Rate,[2]; [15],0
same,Growth Rate,"[2]; 6 h, replicate number 2, timepoint 6 hours",0
same,Growth Rate,[2]; [16],0
same,Growth Rate,[2]; [17],0
same,Growth Rate,[2]; [18],0
same,Growth Rate,[3]; [15],0
same,Growth Rate,"[3]; 0 h, replicate number 2, timepoint 0 hours",1
same,Growth Rate,[3]; [19],0
same,Growth Rate,[3]; [16],0
same,Growth Rate,[3]; [17],0
same,Growth Rate,[3]; [18],0
same,Growth Rate,[4]; [15],0
same,Growth Rate,[4]; [19],0
same,Growth Rate,[4]; [16],0
same,Growth Rate,[4]; [17],0
same,Growth Rate,[4]; [18],0
